Results reported in ChEMBL document CHEMBL4041530, “Development of spiroguanidine-derived α7 neuronal nicotinic receptor partial agonists” (Bioorg Med Chem Lett, 2017).

Tested on: Rattus norvegicus
Assay: In vivo agonist activity at alpha7 nAChR in Wistar rat assessed as induction of c-fos gene expression in medial prefrontal cortex at 3 mg/kg, sc after 2 hrs by qPCR method relative to control
Format: functional
Details: not given
Method in brief: (§1)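 Rats dosed sc (0.3–10 mg/kg; vehicle 2 mL/kg sc) and c-fos and Arc expression measured in medial prefrontal cortex. Values are normalized to vehicle, mean ± SEM, N = 8. Comparison with vehicle by Dunnett's multiple comparison test (adjusted p). β2-microglobulin served as endogenous control. Plasma and brain/plasma levels were sampled at 3 and 10 mg/kg.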

SMILES	fold change (FC)
c1ccc2sc(NC3=NCC4(CN5CCC4CC5)N3)nc2c1 (centres undefined)	1.7

Target: Neuronal acetylcholine receptor subunit alpha-7 (Rattus norvegicus) (UniProt Q05941)
Assay: Displacement of [125I]Tyr54-alpha-Bungarotoxin from rat alpha7 nAChR expressed in HEK293 cell membranes co-expressing human RIC-3 after 2 hrs by gamma counting method
Details: not given

Neuronal acetylcholine receptor subunit alpha-7 (Rattus norvegicus), sequence (Q05941 whole entry): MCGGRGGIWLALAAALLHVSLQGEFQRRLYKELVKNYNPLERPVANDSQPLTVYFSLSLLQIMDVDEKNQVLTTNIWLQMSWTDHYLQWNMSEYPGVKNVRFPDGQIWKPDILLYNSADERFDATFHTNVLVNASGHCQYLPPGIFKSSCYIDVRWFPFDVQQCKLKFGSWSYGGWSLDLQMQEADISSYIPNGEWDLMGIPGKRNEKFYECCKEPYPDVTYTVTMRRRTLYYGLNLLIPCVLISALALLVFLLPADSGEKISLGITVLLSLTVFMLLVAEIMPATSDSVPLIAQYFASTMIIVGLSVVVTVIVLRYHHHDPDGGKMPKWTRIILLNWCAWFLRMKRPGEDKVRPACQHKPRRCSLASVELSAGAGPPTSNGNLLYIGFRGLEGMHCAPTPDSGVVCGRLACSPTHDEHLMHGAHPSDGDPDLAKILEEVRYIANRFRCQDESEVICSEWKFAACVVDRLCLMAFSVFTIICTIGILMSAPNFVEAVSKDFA

SMILES	INH [nM]
c1ccc2sc(NC3=NCC4(CN5CCC4CC5)N3)nc2c1 (centres undefined)	240

Species: Homo sapiens
Assay: Selectivity ratio of IC50 for 5-HT3A receptor (unknown origin) to EC50 for alpha7 nAChR (unknown origin) expressed in HEK293 cells
Format: cell-based
Details: not given
Method in brief: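 Selectivity ratio calculated as 5-HT3A IC50 (FLIPR Ca2+ antagonist assay) divided by α7 EC50 (FLIPR Ca2+ agonist assay).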

SMILES	Ratio IC50/EC50
CN1C(Nc2nc3ccccc3s2)=NCC12CN1CCC2CC1 (centres undefined)	0.25
c1ccc2sc(NC3=NCC4(CN5CCC4CC5)N3)nc2c1 (centres undefined)	1

Tested on: not listed separately
Assay: Plasma concentration in Wistar rat at 3 mg/kg, sc after 2 hrs
Format: ADME, organism-based
Details: not given
Method in brief: (§2)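 Plasma concentration and brain/plasma ratio measured at 3 and 10 mg/kg sc, in the same rats used for the prefrontal c-fos/Arc expression study.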

SMILES	concentration at 2 h [nM]
c1ccc2sc(NC3=NCC4(CN5CCC4CC5)N3)nc2c1 (centres undefined)	130 to 131

Tested on: not listed separately
Assay: Drug uptake in Wistar rat brain at 0.3 mg/kg, sc after 2 hrs
Format: ADME, organism-based
Details: read-out: Drug uptake

SMILES	concentration at 2 h [nM]
c1ccc2sc(NC3=NCC4(CN5CCC4CC5)N3)nc2c1 (centres undefined)	58

Tested on: Rattus norvegicus
Assay: Effect on beta2-microglobulin gene expression in Wistar rat medial prefrontal cortex at 0.3 to 10 mg/kg, sc after 2 hrs by qPCR method
Format: ADME, organism-based
Details: in vivo
Method in brief: (§3)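 Rats dosed sc at 0.3–10 mg/kg, or with vehicle at 2 mL/kg sc. Medial prefrontal cortex was assayed for c-fos and Arc expression, normalized to vehicle, with β2-microglobulin as the endogenous control. Data are mean ± SEM, N = 8. Dunnett's multiple comparison test against vehicle gave adjusted p values.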

SMILES	Activity
c1ccc2sc(NC3=NCC4(CN5CCC4CC5)N3)nc2c1 (centres undefined)	Non-Toxic

Tested on: not listed separately
Assay: Plasma concentration in Wistar rat at 1 mg/kg, sc after 2 hrs
Format: ADME, organism-based
Details: not given

SMILES	concentration at 2 h [nM]
c1ccc2sc(NC3=NCC4(CN5CCC4CC5)N3)nc2c1 (centres undefined)	43

Tested on: not listed separately
Assay: Ratio of drug uptake in Wistar rat brain to plasma at 0.3 mg/kg, sc after 2 hrs
Format: ADME, organism-based
Details: read-out: BPR

SMILES	Kp at 2 h
c1ccc2sc(NC3=NCC4(CN5CCC4CC5)N3)nc2c1 (centres undefined)	4.8

Tested on: Rattus norvegicus
Assay: In vivo agonist activity at alpha7 nAChR in Wistar rat assessed as induction of Arc gene expression in medial prefrontal cortex at 0.3 mg/kg, sc after 2 hrs by qPCR method relative to control
Format: functional
Details: not given
Method in brief: as §1

SMILES	fold change (FC)
c1ccc2sc(NC3=NCC4(CN5CCC4CC5)N3)nc2c1 (centres undefined)	1.2

Tested on: not listed separately
Assay: Drug uptake in Wistar rat brain at 3 mg/kg, sc after 2 hrs
Format: ADME, organism-based
Details: read-out: Drug uptake

SMILES	concentration at 2 h [nM]
c1ccc2sc(NC3=NCC4(CN5CCC4CC5)N3)nc2c1 (centres undefined)	524

Tested on: Rattus norvegicus
Assay: In vivo agonist activity at alpha7 nAChR in Wistar rat assessed as induction of c-fos gene expression in medial prefrontal cortex at 10 mg/kg, sc after 2 hrs by qPCR method relative to control
Format: functional
Details: not given
Method in brief: as §3

SMILES	fold change (FC)
c1ccc2sc(NC3=NCC4(CN5CCC4CC5)N3)nc2c1 (centres undefined)	1.9

Tested on: not listed separately
Assay: Plasma concentration in Wistar rat at 0.3 mg/kg, sc after 2 hrs
Format: ADME, organism-based
Details: not given

SMILES	concentration at 2 h [nM]
c1ccc2sc(NC3=NCC4(CN5CCC4CC5)N3)nc2c1 (centres undefined)	12

Tested on: Rattus norvegicus
Assay: In vivo agonist activity at alpha7 nAChR in Wistar rat assessed as induction of Arc gene expression in medial prefrontal cortex at 10 mg/kg, sc after 2 hrs by qPCR method relative to control
Format: functional
Details: not given
Method in brief: as §3

SMILES	fold change (FC)
c1ccc2sc(NC3=NCC4(CN5CCC4CC5)N3)nc2c1 (centres undefined)	2.7

Target: T1, 5-hydroxytryptamine receptor 3A (Homo sapiens, UniProt P46098)
T1 sequence (P46098 whole entry): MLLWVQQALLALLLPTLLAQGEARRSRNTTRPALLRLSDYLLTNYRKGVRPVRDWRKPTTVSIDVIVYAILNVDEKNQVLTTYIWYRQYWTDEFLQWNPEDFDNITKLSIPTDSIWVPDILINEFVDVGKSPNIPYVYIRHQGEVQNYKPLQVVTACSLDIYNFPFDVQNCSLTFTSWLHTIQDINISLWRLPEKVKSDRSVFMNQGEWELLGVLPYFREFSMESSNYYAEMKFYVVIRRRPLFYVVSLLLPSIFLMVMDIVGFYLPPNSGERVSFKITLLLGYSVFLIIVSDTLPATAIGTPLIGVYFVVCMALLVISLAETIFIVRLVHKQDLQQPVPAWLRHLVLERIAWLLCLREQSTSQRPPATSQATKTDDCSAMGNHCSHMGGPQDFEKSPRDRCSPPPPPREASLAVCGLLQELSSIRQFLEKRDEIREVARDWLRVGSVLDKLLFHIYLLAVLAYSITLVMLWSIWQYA
Assay: Antagonist activity at 5-HT3A receptor (unknown origin) assessed as decrease in calcium influx by Fluo-4-AM dye based FLIPR assay
Details: not given
Method in brief: (§4)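 Ca2+-based fluorescence imaging plate reader screen, run as two assays: α7 nAChR agonism and 5-HT3A receptor antagonism. Number of determinations recorded per value.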

SMILES	IC50 [nM]
CN1C(Nc2nc3ccccc3s2)=NCC12CN1CCC2CC1 (centres undefined)	43
c1ccc2sc(NC3=NCC4(CN5CCC4CC5)N3)nc2c1 (centres undefined)	26

Target: Neuronal acetylcholine receptor subunit alpha-7 (Homo sapiens, UniProt P36544)
Assay: Agonist activity at alpha7 nAChR (unknown origin) expressed in HEK293 cells assessed as increase in calcium influx by Fluo-4-AM dye based FLIPR assay
Format: cell-based
Details: not given
Method in brief: as §4

Neuronal acetylcholine receptor subunit alpha-7 (Homo sapiens, UniProt P36544), sequence (P36544 whole entry): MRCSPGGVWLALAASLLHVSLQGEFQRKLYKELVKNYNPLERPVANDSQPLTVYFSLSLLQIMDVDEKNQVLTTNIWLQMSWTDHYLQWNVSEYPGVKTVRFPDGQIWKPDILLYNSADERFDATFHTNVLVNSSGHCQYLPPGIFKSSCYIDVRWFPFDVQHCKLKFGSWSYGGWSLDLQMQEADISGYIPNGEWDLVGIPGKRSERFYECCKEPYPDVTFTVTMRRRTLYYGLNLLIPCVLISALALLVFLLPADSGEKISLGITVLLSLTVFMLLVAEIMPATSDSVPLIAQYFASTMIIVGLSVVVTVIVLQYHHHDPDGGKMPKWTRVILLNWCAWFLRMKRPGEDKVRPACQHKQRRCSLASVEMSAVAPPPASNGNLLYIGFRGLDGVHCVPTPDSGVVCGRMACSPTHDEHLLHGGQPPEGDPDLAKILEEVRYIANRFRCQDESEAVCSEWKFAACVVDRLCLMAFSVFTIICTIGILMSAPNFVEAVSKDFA

SMILES	EC50 [nM]
CN1C(Nc2nc3ccccc3s2)=NCC12CN1CCC2CC1 (centres undefined)	170
c1ccc2sc(NC3=NCC4(CN5CCC4CC5)N3)nc2c1 (centres undefined)	26

Tested on: Rattus norvegicus
Assay: In vivo agonist activity at alpha7 nAChR in Wistar rat assessed as induction of Arc gene expression in medial prefrontal cortex at 3 mg/kg, sc after 2 hrs by qPCR method relative to control
Format: functional
Details: not given
Method in brief: as §1

SMILES	fold change (FC)
c1ccc2sc(NC3=NCC4(CN5CCC4CC5)N3)nc2c1 (centres undefined)	1.5

Target: Neuronal acetylcholine receptor subunit alpha-7 (Rattus norvegicus, UniProt Q05941)
Assay: Agonist activity at rat alpha7 nAChR expressed in HEK293 cells co-expressing human RIC-3 assessed as area under current curve at holding potential of -90 mV by whole-cell voltage clamp electrophysiology method
Format: cell-based
Details: not given
Method in brief: (§5)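 Concentration-response patch-clamp electrophysiology in HEK-293 cells expressing rat α7 nAChR. EC50 is taken from response area. Efficacy is given as Ymax from both area and peak response.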

Neuronal acetylcholine receptor subunit alpha-7 (Rattus norvegicus, UniProt Q05941), sequence (Q05941 whole entry): as the sequence (Q05941 whole entry) above

SMILES	EC50 [nM]
CN1C(Nc2nc3ccccc3s2)=NCC12CN1CCC2CC1 (centres undefined)	1200
c1ccc2sc(NC3=NCC4(CN5CCC4CC5)N3)nc2c1 (centres undefined)	200

Tested on: not listed separately
Assay: Drug uptake in Wistar rat brain at 1 mg/kg, sc after 2 hrs
Format: ADME, organism-based
Details: read-out: Drug uptake

SMILES	concentration at 2 h [nM]
c1ccc2sc(NC3=NCC4(CN5CCC4CC5)N3)nc2c1 (centres undefined)	184

Target: Neuronal acetylcholine receptor subunit alpha-7 (Rattus norvegicus) (UniProt Q05941)
Assay: Agonist activity at rat alpha7 nAChR expressed in HEK293 cells co-expressing human RIC-3 assessed as maximum peak current at 10 uM at holding potential of -90 mV by whole-cell voltage clamp electrophysiology method relative to acetylcholine
Format: cell-based
Details: not given
Method in brief: as §5

SMILES	Emax [%]
CN1C(Nc2nc3ccccc3s2)=NCC12CN1CCC2CC1 (centres undefined)	25
c1ccc2sc(NC3=NCC4(CN5CCC4CC5)N3)nc2c1 (centres undefined)	29

Tested on: Rattus norvegicus
Assay: In vivo agonist activity at alpha7 nAChR in Wistar rat assessed as induction of c-fos gene expression in medial prefrontal cortex at 0.3 mg/kg, sc after 2 hrs by qPCR method relative to control
Format: functional
Details: not given
Method in brief: as §1

SMILES	fold change (FC)
c1ccc2sc(NC3=NCC4(CN5CCC4CC5)N3)nc2c1 (centres undefined)	1.5

Tested on: Rattus norvegicus
Assay: In vivo agonist activity at alpha7 nAChR in Wistar rat assessed as induction of Arc gene expression in medial prefrontal cortex at 1 mg/kg, sc after 2 hrs by qPCR method relative to control
Format: functional
Details: not given
Method in brief: as §1

SMILES	fold change (FC)
c1ccc2sc(NC3=NCC4(CN5CCC4CC5)N3)nc2c1 (centres undefined)	1

Tested on: not listed separately
Assay: Ratio of drug uptake in Wistar rat brain to plasma at 1 mg/kg, sc after 2 hrs
Format: ADME, organism-based
Details: read-out: BPR

SMILES	Kp at 2 h
c1ccc2sc(NC3=NCC4(CN5CCC4CC5)N3)nc2c1 (centres undefined)	4.3

Target: Neuronal acetylcholine receptor subunit alpha-7 (Rattus norvegicus) (UniProt Q05941)
Assay: Agonist activity at rat alpha7 nAChR expressed in HEK293 cells co-expressing human RIC-3 assessed as area under current curve at 10 uM at holding potential of -90 mV by whole-cell voltage clamp electrophysiology method relative to acetylcholine
Format: cell-based
Details: not given
Method in brief: as §5

SMILES	Emax [%]
CN1C(Nc2nc3ccccc3s2)=NCC12CN1CCC2CC1 (centres undefined)	67
c1ccc2sc(NC3=NCC4(CN5CCC4CC5)N3)nc2c1 (centres undefined)	78

Tested on: not listed separately
Assay: Plasma concentration in Wistar rat at 10 mg/kg, sc after 2 hrs
Format: ADME, organism-based
Details: not given
Method in brief: as §2

SMILES	concentration at 2 h [nM]
c1ccc2sc(NC3=NCC4(CN5CCC4CC5)N3)nc2c1 (centres undefined)	460 to 463

Tested on: Rattus norvegicus
Assay: In vivo agonist activity at alpha7 nAChR in Wistar rat assessed as induction of c-fos gene expression in medial prefrontal cortex at 1 mg/kg, sc after 2 hrs by qPCR method relative to control
Format: functional
Details: not given
Method in brief: as §1

SMILES	fold change (FC)
c1ccc2sc(NC3=NCC4(CN5CCC4CC5)N3)nc2c1 (centres undefined)	1.1

Tested on: not listed separately
Assay: Ratio of drug uptake in Wistar rat brain to plasma at 3 mg/kg, sc after 2 hrs
Format: ADME, organism-based
Details: read-out: BPR
Method in brief: as §2

SMILES	Kp at 2 h
c1ccc2sc(NC3=NCC4(CN5CCC4CC5)N3)nc2c1 (centres undefined)	4

Tested on: not listed separately
Assay: Drug uptake in Wistar rat brain at 10 mg/kg, sc after 2 hrs
Format: ADME, organism-based
Details: read-out: Drug uptake

SMILES	concentration at 2 h [nM]
c1ccc2sc(NC3=NCC4(CN5CCC4CC5)N3)nc2c1 (centres undefined)	1920

Tested on: not listed separately
Assay: Ratio of drug uptake in Wistar rat brain to plasma at 10 mg/kg, sc after 2 hrs
Format: ADME, organism-based
Details: read-out: BPR
Method in brief: as §2

SMILES	Kp at 2 h
c1ccc2sc(NC3=NCC4(CN5CCC4CC5)N3)nc2c1 (centres undefined)	4.1
